Data taken from ChEMBL document CHEMBL4354866, “TREK Channel Family Activator with a Well-Defined Structure-Activation Relationship for Pain and Neurogenic Inflammation” (J Med Chem, 2020).
Active and inactive are the calls of the source.

Tests used:
[1] = biological target: T1, Potassium channel subfamily K member 18 (Homo sapiens) (UniProt Q7Z418); test: Activation of recombinant human TRESK expressed in HEK293T cells assessed as increase in K+ current amplitude at 10 uM by whole cell voltage clamp electrophysiological analysis; type: cell-based
T1 sequence (whole entry): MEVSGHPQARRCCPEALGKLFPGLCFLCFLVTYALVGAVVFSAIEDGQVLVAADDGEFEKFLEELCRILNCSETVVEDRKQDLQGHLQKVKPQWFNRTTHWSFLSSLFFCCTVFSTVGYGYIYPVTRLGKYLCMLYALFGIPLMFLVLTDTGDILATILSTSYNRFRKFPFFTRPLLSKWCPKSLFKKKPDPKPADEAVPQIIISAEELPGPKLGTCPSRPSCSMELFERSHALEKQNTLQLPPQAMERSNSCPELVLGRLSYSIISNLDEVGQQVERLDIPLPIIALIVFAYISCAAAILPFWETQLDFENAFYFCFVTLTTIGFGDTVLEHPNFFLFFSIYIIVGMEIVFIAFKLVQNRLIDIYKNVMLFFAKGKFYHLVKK
Outline: (§1)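 HEK-293T cells transiently transfected with the human K2P channel. Whole-cell clamp at -60 mV, 500-ms ramp -120 to +60 mV. Pipette 140 KCl (pH 7.4), external 145 NaCl/4 KCl (pH 7.3). Compound 10 μM, diluted from 10 mM DMSO stock into external solution.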

[2] = biological target: T2, Potassium channel subfamily K member 2 (Rattus norvegicus) (UniProt Q920B6); test: Activation of TREK in depolarized Sprague-Dawley rat DRG neurons assessed as increase in K+ current amplitude at 10 uM by whole cell voltage clamp electrophysiological analysis relative to control
T2 sequence (whole entry): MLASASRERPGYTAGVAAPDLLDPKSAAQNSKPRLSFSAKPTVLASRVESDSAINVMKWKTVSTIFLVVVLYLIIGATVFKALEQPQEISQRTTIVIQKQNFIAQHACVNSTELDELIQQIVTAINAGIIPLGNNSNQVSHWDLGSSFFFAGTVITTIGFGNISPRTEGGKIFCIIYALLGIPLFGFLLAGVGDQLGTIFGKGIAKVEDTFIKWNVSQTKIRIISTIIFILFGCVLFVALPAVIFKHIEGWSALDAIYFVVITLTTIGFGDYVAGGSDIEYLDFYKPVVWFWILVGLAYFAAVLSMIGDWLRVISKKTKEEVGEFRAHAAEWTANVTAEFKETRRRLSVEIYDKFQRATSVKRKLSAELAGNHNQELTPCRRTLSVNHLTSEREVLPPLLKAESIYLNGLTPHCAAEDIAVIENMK

Mus musculus [3] = test: Analgesic activity in cerulein-induced mouse model of acute pancreatitis assessed as reduction in pancreatic edema at 10 mg/kg, ip administered at 2 hrs interval for 10 hrs starting from post-first cerulein challenge and measured 12 hrs post-first cerulein challenge by H and E staining based histopathological analysis; type: functional, organism-based
Outline: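 Cerulein pancreatitis: 7 hourly i.p. injections of 50 µg/kg; 10 mg/kg compound i.p. at 2, 4, 6, 8 and 10 h. Mice killed at 12 h and pancreas harvested for MPO activity and H&E histology. Ten random fields per slide scored blind by two observers for edema, inflammatory infiltration and acinar necrosis; n = 6.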

[4] = biological target: Potassium channel subfamily K member 2 (Homo sapiens, UniProt O95069, W290A); test: Activation of recombinant human TREK1 W290A mutant expressed in HEK293T cells assessed as increase in K+ current amplitude by whole cell voltage clamp electrophysiological analysis; type: cell-based
Outline: (§2)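 Transiently transfected HEK-293T cells, whole-cell voltage clamp. Held at -60 mV, 500-ms ramp -120 to +60 mV. Pipette (mM) 140 KCl, 5 EGTA, 10 HEPES, pH 7.4; external 145 NaCl, 4 KCl, pH 7.3. Compound diluted from 10 mM DMSO stock and applied extracellularly. Current increase over control fitted to concentration–response curves for EC50.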

[5] = biological target: Potassium channel subfamily K member 2 (Homo sapiens, UniProt O95069, I293A); test: Activation of recombinant human TREK1 I293A mutant expressed in HEK293T cells assessed as increase in K+ current amplitude by whole cell voltage clamp electrophysiological analysis; type: cell-based; outline: as §2
Mus musculus [6] = test: Analgesic activity in CFA-induced mouse model of chronic inflammatory pain assessed as reduction in mechanical allodynia at 5 mg/kg, ip measured up to 90 mins by von frey test; type: functional, organism-based
Outline: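 CFA (20 μl s.c.) injected into the left hindpaw of mice; compound given i.p. in DMSO/Tween 80/saline vehicle. Mice acclimated 3 days on a wire-mesh floor; mechanical threshold measured with von Frey filaments applied in ascending order.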

[7] = biological target: T3, Potassium channel subfamily K member 2 (Homo sapiens) (UniProt O95069); test: Activation of recombinant human TREK1 expressed in HEK293T cells assessed as change in single channel conductance by inside-out patch electrophysiological analysis; type: cell-based
T3 sequence (whole entry): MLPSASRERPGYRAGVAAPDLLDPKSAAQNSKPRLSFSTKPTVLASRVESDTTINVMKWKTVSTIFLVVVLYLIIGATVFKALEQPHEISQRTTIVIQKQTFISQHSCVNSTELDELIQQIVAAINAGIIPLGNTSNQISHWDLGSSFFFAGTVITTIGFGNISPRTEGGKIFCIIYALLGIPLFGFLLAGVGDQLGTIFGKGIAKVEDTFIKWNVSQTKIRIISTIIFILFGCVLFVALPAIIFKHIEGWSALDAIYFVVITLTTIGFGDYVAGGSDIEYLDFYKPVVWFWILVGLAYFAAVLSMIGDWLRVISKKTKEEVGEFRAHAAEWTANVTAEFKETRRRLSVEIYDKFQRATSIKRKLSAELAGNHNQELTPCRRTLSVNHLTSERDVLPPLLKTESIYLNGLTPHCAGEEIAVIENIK
Outline: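 Inside-out patches from HEK-293T cells expressing human TREK-1 (pEGFP-N1), 10 μM compound. Conductance taken as first open-state amplitude over voltage at -60 or +60 mV.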

[8] = biological target: T2, Potassium channel subfamily K member 2 (Rattus norvegicus); test: Activation of TREK in depolarized Sprague-Dawley rat DRG neurons assessed as reversal potential of K+ current at 10 uM by whole cell voltage clamp electrophysiological analysis
Outline: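 Rat DRG neurons, whole-cell voltage clamp in 3 mM external K⁺. Voltage ramps -20 to -120 mV before and during 10 μM compound. The compound-sensitive current was obtained by subtraction, and its reversal potential was read where it could be resolved (4 cells).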

[9] = biological target: Potassium channel subfamily K member 3 (Homo sapiens) (UniProt O14649); test: Activation of recombinant human TASK1 expressed in HEK293T cells assessed as increase in K+ current amplitude at 10 uM by whole cell voltage clamp electrophysiological analysis; type: cell-based; outline: as §1
Mus musculus [10] = test: Analgesic activity in cerulein-induced mouse model of acute pancreatitis assessed as reduction in mechanical allodynia at 10 mg/kg, ip administered at 2 hrs interval for 10 hrs starting from post-first cerulein challenge and measured 0.5 hrs post-last cerulein challenge by von frey test; type: functional, organism-based
Outline: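 Acute pancreatitis induced by 7 hourly i.p. injections of cerulein (50 µg/kg in ice-cold PBS); controls received PBS. Compound 10 mg/kg i.p. or vehicle at 2, 4, 6, 8 and 10 h. Von Frey testing (ascending filaments) started 0.5 h after the last cerulein injection.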

Chain of Potassium channel subfamily K member 3 (Homo sapiens) (O14649 whole entry, looked up): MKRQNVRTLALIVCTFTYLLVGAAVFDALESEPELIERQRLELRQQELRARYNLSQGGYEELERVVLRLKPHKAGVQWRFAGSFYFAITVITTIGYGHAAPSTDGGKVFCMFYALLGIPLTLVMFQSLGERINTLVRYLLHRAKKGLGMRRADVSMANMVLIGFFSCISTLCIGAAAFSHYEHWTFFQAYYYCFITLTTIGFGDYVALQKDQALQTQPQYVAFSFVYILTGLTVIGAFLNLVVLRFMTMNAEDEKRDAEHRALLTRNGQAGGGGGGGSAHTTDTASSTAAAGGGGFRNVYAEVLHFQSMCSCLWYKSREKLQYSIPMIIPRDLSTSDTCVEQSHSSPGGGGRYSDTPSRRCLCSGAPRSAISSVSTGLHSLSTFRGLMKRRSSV
Chain of Potassium channel subfamily K member 2 (Homo sapiens, UniProt O95069, I293A) (O95069 whole entry I293A): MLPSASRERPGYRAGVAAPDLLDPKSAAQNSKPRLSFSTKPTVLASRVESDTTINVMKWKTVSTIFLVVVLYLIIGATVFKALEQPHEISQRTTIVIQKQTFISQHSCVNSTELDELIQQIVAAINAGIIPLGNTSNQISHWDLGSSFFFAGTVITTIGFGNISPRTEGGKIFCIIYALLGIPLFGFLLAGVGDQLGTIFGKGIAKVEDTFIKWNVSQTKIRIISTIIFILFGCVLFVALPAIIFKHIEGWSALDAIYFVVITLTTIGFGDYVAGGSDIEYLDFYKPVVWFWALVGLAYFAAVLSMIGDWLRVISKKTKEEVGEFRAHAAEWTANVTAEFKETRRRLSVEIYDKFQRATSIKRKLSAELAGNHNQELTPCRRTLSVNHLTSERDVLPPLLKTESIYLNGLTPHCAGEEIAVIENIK
Chain of Potassium channel subfamily K member 2 (Homo sapiens, UniProt O95069, W290A) (O95069 whole entry W290A): as the sequence (O95069 whole entry I293A) above, with W290A, A293I counted along it

Activity [1]: Active
Activity [2]: 24%
EC50 [4]: 3.91 µM
EC50 [5]: 7.98 µM
Activity [7]: inactive
Activity [8]: -75 mV
Activity [9]: Active
SMILES: Cc1ccc2nc(-c3ccc(NC(=O)[C@@H]4CC[C@H](C(=O)O)C4)cc3)sc2c1
Activity (Mus musculus [3]): Active
Activity (Mus musculus [6]): Active
Activity (Mus musculus [10]): Active
